Sampled rows, rich in hits. Any-hit rate of the full collection: about 2.4%.
zVAD death inh: blocks zVAD induced death of L929 cells. L929 zVAD necroptosis rescue, ATP luminescence, 24 h; with zVAD 60 µM. viability rescue, % at 10 µM. actives 0.38% (n = 220,000);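 active = activation, scaled between plate controls, above about 75%, limit read from the data; inactive = activation under that limit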;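 also: 0% = zVAD with DMSO and 100% = DMSO alone without zVAD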
Autophagy HCS: modulators of autophagy; MEF GFP-LC3 puncta imaging; test concentration mostly 10 µM; calls only at 10 µM (by protocol); actives 0.98% (n = 190,000); AID 463193;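 active = percentage of spot-positive cells more than 3 SD above its plate mean, without a fluorescence outlier flag or 80% toxicity; inconclusive = no clear call, values can overlap the other calls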;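 also: spot-positive cell cutoff set from DMSO-treated cells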
MDM2 E3 inh: Mdm2 E3 ligase (human) inhibition. Q00987. cell-based MDM2 ubiquitination luciferase reporter, 2 h; 0 = plate control, 100 = twice control, blank-subtracted. signal enhancement, % at 5 µM. actives 0.11% (n = 210,000). AID 1230;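 active = signal enhancement of 30% or more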;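 also: luminescence tracks abundance of the self-degrading MDM2-luciferase fusion protein; higher signal means inhibition of MDM2 E3 ligase activity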
Target sequence (Q00987 whole entry, looked up, the tested form may be a part): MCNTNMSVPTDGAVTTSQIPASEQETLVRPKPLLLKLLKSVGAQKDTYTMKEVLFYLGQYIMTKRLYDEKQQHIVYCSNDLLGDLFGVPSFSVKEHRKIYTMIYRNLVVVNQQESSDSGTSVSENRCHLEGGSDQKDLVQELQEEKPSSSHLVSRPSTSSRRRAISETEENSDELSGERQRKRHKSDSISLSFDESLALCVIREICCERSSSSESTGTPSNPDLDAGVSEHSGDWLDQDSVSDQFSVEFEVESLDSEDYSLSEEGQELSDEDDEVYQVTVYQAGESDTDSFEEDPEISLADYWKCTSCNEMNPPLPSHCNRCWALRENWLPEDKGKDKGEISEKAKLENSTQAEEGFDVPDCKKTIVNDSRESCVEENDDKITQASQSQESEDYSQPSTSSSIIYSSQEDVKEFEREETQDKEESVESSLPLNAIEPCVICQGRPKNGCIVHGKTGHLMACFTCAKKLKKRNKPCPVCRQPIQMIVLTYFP
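Assay system: stable mammalian line carrying autodegrading MDM2–luciferase fusion reporter; amount: 2000 cells seeded into each well; buffer or medium: DMEM; benchmarks: plate control and blank wells; signal: luciferase luminescence; timing: 2 h compound exposure at 37 °C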
TNF death inh: inhibitors of TNF-alpha induced necroptosis in Jurkat FADD-/- cells. Jurkat FADD-/- TNF necroptosis rescue, ATP luminescence, 24 h; 0 = TNF only, 100 = no-TNF cells. activation (protection from cell death), % at 10 µM. actives 0.068% (n = 220,000). AID 463075;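 active = activation, meaning protection from cell death, of at least 50% relative to plate controls; inactive = activation below 50%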;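 also: necroptosis triggered by 40 ng/mL TNF-alpha added together with compound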
Hck-Nef inh: human Hck-Nef kinase inhibition. inhibition, % at 20 µM. actives 0.68% (n = 220,000). P08631. Recombinant Hck-YEEI plus Nef, Z-Lyte FRET kinase assay;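 active = Hck-Nef kinase inhibition above about 50%, limit read from the data; inactive = inhibition below that limit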;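 also: 0% = DMSO with Hck plus Nef and 100% = Hck alone without Nef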
Dynein transport: blocks dynein driven cargo transport along microtubules | 3617.4 mouse cells, GR-EGFP nuclear translocation imaging; test concentration mostly 20 µM; stimulated with dexamethasone, 1 µM; stronger effect = lower value | z-score, hits read low | actives 0.47% (n = 220,000);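 active = plate z-score of nuclear minus cytoplasmic receptor signal below a set negative limit, without overly bright fluorescence or cell loss, cut at about -3.5 in these data, passing the limit was not always enough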;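 also: z-score of nuclear minus cytoplasmic ring GR-EGFP intensity difference per well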
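Buffer or medium: tet-free, stripped-serum medium; Also added: dexamethasone, 1.0 µM final; Technique: high-content fluorescence imaging after fixation; Times: 48 h induction, 1 h compound, 30 min dex at 37 °C; Read-out: per-cell GR-EGFP intensity, nucleus versus surrounding cytoplasmic ring, well-averaged.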
Dynein inh conf: dynein cargo transport inhibition, confirmation; calls only at 20 µM; 3617.4 GR-EGFP nuclear translocation imaging, dexamethasone-induced; actives 69% (n = 1,000); shares compounds with Dynein transport; AID 463116;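 active = inhibition of receptor movement into the nucleus at or above a set limit in both runs, with normal cell brightness and cell count; inconclusive = limit reached in only one run, brightness and count normal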;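 also: dexamethasone at 1 µM final in well for 30 min; nuclear minus cytoplasmic GR-EGFP mean intensity difference in channel 2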
Hck Nef conf: confirmation of Hck-Nef kinase inhibitors; Recombinant Hck-YEEI:Nef, Z-Lyte FRET kinase assay; AID 463188; shares compounds with Hck-Nef inh; actives 28% (n = 1,300); calls only at 10 µM;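 active = average inhibition of at least 50%, with Z-scores no higher than 3 in both the phospho-tyrosine peptide and fluorescence counterscreens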
* = called active by the depositor; i = inactive; ? = inconclusive; . = no result shown; + = active, no number.

SMILES	zVAD death inh	Autophagy HCS	MDM2 E3 inh	TNF death inh	Hck-Nef inh	Dynein transport	Hck Nef conf	others
Cc1ccc(N2C(=O)/C(=C/c3ccc(CN(CCC#N)S(C)(=O)=O)o3)C(=O)NC2=S)cc1C	0.0	i	-3.8	-2.2	13.4	-0.508	.
COc1cc(/C=C2\C(=O)NC(=O)N(c3ccccc3)C2=O)c([N+](=O)[O-])cc1OC	0.1	i	-32.6	-1.5	33.0	-0.74	.
CN1CCN(c2ccc([N+](=O)[O-])c3no[n+]([O-])c23)CC1	24.3	.	.	-29.2	23.2	-4.68*	.	Dynein inh conf=i
O=C1NC(=O)C2(Cc3ccccc3N3CCOCC32)C(=O)N1c1ccccc1 (centres undefined)	-0.7	i	-8.1	-0.8	-0.6	-0.392	.
CN1C(=O)NC(=O)/C(=C\C=C\c2ccccc2[N+](=O)[O-])C1=O	1.3	i	2.7	-8.0	93.3*	-1.53	i
Cc1cc(/C=C2\C(=O)NC(=O)N(Cc3ccco3)C2=O)c(C)n1-c1ccc(C(=O)O)cc1	-0.1	.	1.8	1.1	50.2*	-0.754	i
Nc1c(C(=O)NCC2CCCO2)c2nc3ccccc3nc2n1Cc1ccco1 (centres undefined)	2.9	.	-7.6	-0.7	59.6*	-0.42	.
CN1CCN(c2ccc(S(C)(=O)=O)cc2[N+](=O)[O-])CC1	0.5	i	-10.8	0.3	2.1	0.267	.
CN1C(=O)/C(=C/C=C/c2ccco2)C(=O)NC1=S	-0.5	.	-16.2	-7.0	53.7*	-0.757	i
CCCCCCN=C(C)c1c(O)n(Cc2ccccc2)c(=O)[nH]c1=O	-0.1	i	-10.6	-0.7	-1.4	1.1	.
O=C1NC(=O)N(c2ccc(Cl)cc2)C(=O)/C1=C\c1ccc(Sc2nc3ccccc3[nH]2)o1	0.7	i	-4.7	7.0	57.2*	-1.63	i
CN(C)/C=C/C(=O)C(Cl)(Cl)Cl	0.2	i	-18.8	-0.5	9.6	0.277	.
O=C(Nc1c(F)cc(F)cc1F)c1cccn(Cc2ccccc2)c1=O	2.1	i	-2.7	-0.9	8.0	-0.217	.
N#CC(C#N)=Cc1ccc(C=C(C#N)C#N)cc1	0.2	.	-15.1	-26.5	-14.5	-4.3*	.	Dynein inh conf=?
Cn1c(O)c(C(=NCCc2c[nH]c3ccccc23)c2ccccc2)c(=O)n(C)c1=O	0.0	i	-18.4	-5.3	7.1	-0.0627	.
C=CCN1C(=O)NC(=O)/C(=C/C=C/c2ccccc2)C1=O	0.2	i	16.7	-9.5	50.9*	-4.88*	i	Dynein inh conf=+
Cc1cccc(NC2=NCCCS2)c1	1.0	.	-10.3	2.1	-8.0	-0.481	.
CN1C2CCC1CC(OC(=O)c1cc(Cl)cc(Cl)c1)C2 (centres undefined)	0.2	i	-6.9	6.0	0.4	-0.751	.
CCN1C(=O)/C(=C/c2ccc3c(c2)CCN3CCCCl)C(=O)NC1=S	0.9	i	-13.1	-1.7	55.1*	-1.33	+
O=C1NC(=O)N(Cc2ccccc2)C(=O)/C1=C\C=C\c1ccco1	0.0	i	29.1	-8.1	59.4*	-4.42*	i	Dynein inh conf=+
Cc1nn(Cc2ccccc2)c(C)c1C=C1C(=O)NC(=S)NC1=O	0.7	i	-13.9	10.5	5.4	-4.68*	.	Dynein inh conf=i
O=C1NC(=O)C(=Cc2ccc(OCCOc3ccc([N+](=O)[O-])cc3)cc2)C(=O)N1	13.1	i	8.7	-4.6	62.7*	-0.0655	i
Cc1ccc2c(c1)=NC(=O)/C(=C/c1c(O)[nH]c(=O)[nH]c1=O)C=2	0.0	.	.	-3.1	64.6*	-0.61	+
Cc1ccc(N2C(=O)NC(=O)/C(=C\C=C\c3ccco3)C2=O)cc1C	0.1	i	53.0*	-5.2	68.3*	-5.65*	i	Dynein inh conf=+
CN1C(=O)C(=Cc2coc3ccccc3c2=O)C(=O)N(C)C1=O	0.2	.	-12.7	-4.0	80.7*	-1.59	+
SMILES	zVAD death inh	Autophagy HCS	MDM2 E3 inh	TNF death inh	Hck-Nef inh	Dynein transport	Hck Nef conf	others
Cn1c(O)c(C=NC2CC(C)(C)NC(C)(C)C2)c(=O)n(C)c1=O	-0.6	i	-2.7	-0.2	1.5	1.18	.
Cc1cc(/C=C2\C(=O)NC(=O)N(Cc3ccco3)C2=O)c(C)n1-c1ccc(O)cc1	0.7	i	-7.4	-1.7	23.9	-0.131	.
O=c1c2ccccc2[nH]c(=S)n1-c1ccc2c(c1)OCCO2	-0.2	.	0.8	0.7	13.6	-0.287	.
O=C(COc1ccccc1)N1CCN(C2CC3CCC2C3)CC1 (centres undefined)	-0.1	i	0.7	-0.1	6.5	-0.685	.
O=C1NC(=O)N(Cc2ccccc2)C(=O)/C1=C/N1CCCc2ccccc21	0.6	i	-14.7	0.4	2.3	-1.24	.
O=C1NC(=S)N(c2ccc(F)cc2)C(=O)/C1=C\c1ccoc1	2.0	i	-2.6	0.0	79.2*	-0.215	+
COc1ccc(Cn2c(N)c(C(=O)NCc3ccco3)c3nc4ccccc4nc32)cc1OC	0.7	i	-13.8	-6.0	61.6*	0.9	i
COc1ccc(OC)c(N2C(=O)NC(=O)/C(=C/c3ccc([N+](=O)[O-])s3)C2=O)c1	-0.2	i	-9.3	-8.4	88.8*	-5.34*	i	Dynein inh conf=+
COCCCNC(=O)c1c(N)n(Cc2ccco2)c2nc3ccccc3nc12	1.5	.	-14.1	-3.0	47.2	-0.556	.
Cc1cccc(N2C(=O)/C(=C/c3ccc(CN(CCC#N)S(C)(=O)=O)o3)C(=O)NC2=S)c1	-0.7	i	-11.2	0.6	52.6*	-0.809	i
COc1ccc(Cl)cc1C(=O)C1CCCN(Cc2cnc(C)s2)C1 (centres undefined)	-0.4	i	-4.3	1.5	-0.6	-0.167	.
NP(=O)(Oc1ccc(Cl)cc1)Oc1ccc(Cl)cc1	0.3	i	1.4	2.9	19.8	0.786	.
O=c1c2ccccc2[se]n1-c1ccccc1	1.3	i	.	-6.5	102.4*	0.611	+
CN1C(=O)C(=Cc2ccc(Sc3ccccc3)o2)C(=O)N(C)C1=O	-0.6	i	-12.0	-1.6	69.9*	-3.19	i
Cc1cc(N2CCCC2)ccc1C=C(C#N)C#N	-0.6	i	-81.7	-0.8	11.5	2.31	.
Cc1cc(N2CCOCC2)ccc1/C=C1\C(=O)NC(=O)N(c2ccccc2)C1=O	0.5	i	-6.7	-1.3	30.3	-0.572	.
O=C1NC(=O)N(Cc2ccc(F)cc2)C(=O)/C1=C\c1ccoc1	-0.4	.	-10.3	-1.3	41.4	-0.306	.

Screens (PubChem BioAssay)
